The text below walks through data of paper PMC8593914 (Experimental and Therapeutic Medicine, 2021).

Experiment [1] relates to kisspeptin. Description: SPR binding of RFRP-3 to immobilized kisspeptin. Details: species or system rat. The settings on record: Biacore T200. Put shortly:
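Kisspeptin at 20 µg/ml in sodium acetate pH 5.5 was coupled to a CM5 chip (5,720 RU). Running buffer was PBS-P: 10 mM phosphate, 2.7 mM KCl, 137 mM NaCl, 0.05% P20, pH […]. Test peptide at 3.125–50 µM went over the detection and reference channels at 4 °C: 60 s injection, 15 µl/min, 15 min dissociation. Regeneration used 10 mM glycine-HCl pH 2.0 for 30 s; kinetic parameters were fitted.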

Experiment [2] deals with GnRH neurons. Conditions: cited from earlier work.
Experiment [3] relates to mice. The settings on record: cited from earlier work.
Experiment [4] relates to LH and FSH. The settings on record: Japanese quail; cited from earlier work.

As to RFamide-related peptide-3 [RFRP-3], the “direct binding to kisspeptin (in words)” value in experiment [1] was “could bind directly to kisspeptin”. For the same substance, the “secretion of GnRH and expression and secretion of gonadotropin” value in experiment [2] was “inhibit the secretion of GnRH via its receptor on GnRH neurons, thus acting on the pituitary system to inhibit the expression and secretion of gonadotropin, LH and FSH”.

Turning to “SIKPSAYLPLRFa [GnIH, gonadotropin-inhibitory hormone]”, in experiment [3], the “expression levels of glucose transporter 4” value is “increased the expression levels of glucose transporter 4”, the food intake entry was “increased food intake”, the “glucose uptake / glucose transporter 8 expression” value is “reduced glucose uptake by downregulating the expression levels of glucose transporter 8” and the “synthesis of triglycerides in adipose tissue” value is “increased the synthesis of triglycerides in adipose tissue”. Besides, in experiment [3], the testosterone synthesis result is given as “reduced testosterone synthesis”. In addition, the “secretion of LH and FSH” value in experiment [4] was “inhibit the secretion of LH and FSH in the brain of Japanese quail”.
